The source of these data is ChEMBL document CHEMBL2150955, “Design, synthesis and evaluation of N-(substituted benzothiazol-2-yl)amides as anticonvulsant and neuroprotective” (Eur J Med Chem, 2012).

The subject of series [1] is Mus musculus. The experiment in a line: Hepatotoxicity in mouse assessed as hepatocytes degeneration at 30 mg/kg/day, po dosed for 2 weeks by Harris haematoxylin-eosin staining based […] microscopic analysis relative to control. It is filed as toxicity, organism-based, Hepatocyte. The arrangement: route oral. The conditions noted are these: 336 h.
Series [2] relates to Mus musculus. Description: Hepatotoxicity in mouse assessed as morphological changes in hepatic parenchyma at 30 mg/kg/day, po dosed for 2 weeks by Harris haematoxylin-eosin staining based […] microscopic analysis relative to control. It is filed as toxicity, organism-based. Further details: route oral. The conditions noted are these: in vivo, 336 h.
The test system of series [3] is Mus musculus. Description: CNS depressant activity in mouse assessed as immobility time at 100 mg/kg, ip measured 60 mins post dose by porsolt's swimming pool test. Format: organism-based. The arrangement: dose 100 mg/kg, route intraperitoneal. The conditions noted are these: in vivo, 1 h. A digest of the protocol: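 Behavioral depression was measured by Porsolt's swim test in albino mice of either sex. Immobility time (s) was recorded 24 h before as the control and again 60 min after treatment. Values are mean ± SEM of six mice, compared with Student's t test.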

Series [4] relates to Mus musculus. The experiment in a line: Increase in GABA level in mouse brain at 30 mg/kg, po dosed for 7 days by spectrophotometry relative to control. Format: functional.
The test system of series [5] is Mus musculus. Description: Neuroprotective activity in acrylamide-intoxicated mouse assessed as reduction in brain malonaldehyde level at 50 mg/kg, ip dosed 3 days/week for 3 weeks administered 10 mins before acrylamide challenge by TBARS detection assay. Format: functional, organism-based. The arrangement: dose 50 mg/kg. Put shortly: (§1)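 Mice were given acrylamide to induce brain degeneration, with compound administered 10 min before the acrylamide. Brain MDA (lipid peroxidation) and LDH activity were measured against controls. Values are mean ± SEM of six animals, compared with Student's t test.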

Series [6] has as its system Mus musculus. Description: Neurotoxicity in mouse assessed as minimal motor impairment at 300 mg/kg, ip after 0.5 hrs by rotarod test. It is filed as toxicity, organism-based. The arrangement: dose 300 mg/kg, route intraperitoneal. The conditions noted are these: in vivo. Put shortly:
(§2)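 Albino mice of either sex (25-30 g) received 30, 100 or 300 mg/kg (n = 6). Neurological deficit was assessed on the rotarod at 0.5 h and 4 h. The value recorded is the minimum dose producing neurotoxicity in half or more of the mice; 300 mg/kg is the maximum dose.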

Series [7] deals with Mus musculus. Description: Neuroprotective activity in acrylamide-intoxicated mouse assessed as reduction in brain LDH level at 50 mg/kg, ip dosed 3 days/week for 3 weeks administered 10 mins before acrylamide challenge by spectrophotometry. Format: functional, organism-based. Further details: dose 50 mg/kg. Put shortly:
as §1

Series [8] has as its system Mus musculus. Description: Anticonvulsant activity in ip dosed mouse assessed as compound concentration causing protection against subcutaneous pentylenetetrazol-induced seizures in half or more test animals after 4 hrs. Format: functional. The conditions noted are these: read-out: MED. A digest of the protocol: (§3)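 Albino mice of either sex (25-30 g), housed under standard conditions with free access to pellet diet and water. Compounds given at 30, 100 and 300 mg/kg (n = 6). MES and scPTZ seizures were read at 0.5 h and 4 h. The value recorded is the minimum dose protecting half or more of the mice; 300 mg/kg is the maximum dose.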

The subject of series [9] is Mus musculus. Description: Anticonvulsant activity in ip dosed mouse assessed as compound concentration causing protection against maximal electroshock-induced seizures in half or more test animals after 0.5 hrs. Format: functional. The conditions noted are these: read-out: MED. A digest of the protocol: as §3
In series [10] the test system is Mus musculus. The experiment in a line: Anticonvulsant activity in ip dosed mouse assessed as compound concentration causing protection against maximal electroshock-induced seizures in half or more test animals after 4 hrs. It is filed as functional. The conditions noted are these: read-out: MED. A digest of the protocol:
as §3

The subject of series [11] is Mus musculus. Description: Anticonvulsant activity in ip dosed mouse assessed as protection against maximal electroshock-induced seizures. Format: functional.
In series [12] the test system is Mus musculus. The experiment in a line: Anticonvulsant activity in ip dosed mouse assessed as compound concentration causing protection against subcutaneous pentylenetetrazol-induced seizures in half or more test animals after 0.5 hrs. Format: functional. The conditions noted are these: read-out: MED. Put shortly:
as §3

In series [13] the test system is Mus musculus. Description: Anticonvulsant activity in ip mouse assessed as protection against subcutaneous pentylenetetrazol-induced seizures. Format: functional. A digest of the protocol: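 This is the Phase II quantitation in albino mice of either sex (25-30 g). […] TD50 came from the rotarod test, read 30 min after dosing. The protective index is TD50/ED50.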

In series [14] the test system is Mus musculus. The experiment in a line: Neurotoxicity in mouse assessed as minimal motor impairment at 300 mg/kg, ip after 4 hrs by rotarod test. Format: toxicity, organism-based. The arrangement: dose 300 mg/kg, route intraperitoneal. The conditions noted are these: in vivo. A digest of the protocol:
as §2

Series [15] in a line: Neurotoxicity in ip dosed mouse after 30 mins by rotarod test. Format: toxicity, organism-based. The conditions noted are these: in vivo.
Series [16] is filed under the species Mus musculus. Description: Protective index, ratio of TD50 for mouse to ED50 for anticonvulsant activity in mouse by maximal electroshock-seizure test. It is filed as functional.
In series [17] the test system is Mus musculus. The experiment in a line: Protective index, ratio of TD50 for mouse to ED50 for anticonvulsant activity in mouse by subcutaneous pentylenetetrazol-induced seizure test. It is filed as functional.
Series [18] deals with Mus musculus. Description: Hepatotoxicity in mouse assessed as effect on SGOT level at 30 mg/kg, po after 2 weeks relative to control. The arrangement: dose 30 mg/kg, route oral. Format: toxicity, organism-based. The conditions noted are these: in vivo, 336 h. A digest of the protocol:
(§4)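 Serum SGOT, SGPT, alkaline phosphatase, total albumin and total protein were measured in treated mice against controls (n = 6). Data were analysed by ANOVA followed by Student's t test.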

Series [19] relates to Mus musculus. Description: Hepatotoxicity in mouse assessed as effect on SGPT level at 30 mg/kg/day, po dosed for 2 weeks relative to control. It is filed as toxicity, organism-based. Further details: route oral. The conditions noted are these: in vivo, 336 h. A digest of the protocol:
as §4

Series [20] deals with Mus musculus. The experiment in a line: Hepatotoxicity in mouse assessed as effect on alkaline phosphatase level at 30 mg/kg/day, po dosed for 2 weeks relative to control. Format: toxicity, organism-based. The arrangement: route oral. The conditions noted are these: in vivo, 336 h. A digest of the protocol:
as §4

Series [21] deals with Mus musculus. The experiment in a line: Hepatotoxicity in mouse assessed as effect on total albumin level at 30 mg/kg/day, po dosed for 2 weeks relative to control. It is filed as toxicity, organism-based. Further details: route oral. The conditions noted are these: in vivo, 336 h. Put shortly:
as §4

Series [22] has as its system Mus musculus. Description: Hepatotoxicity in mouse assessed as effect on total protein level at 30 mg/kg/day, po dosed for 2 weeks relative to control. It is filed as toxicity, organism-based. The arrangement: route oral. The conditions noted are these: in vivo, 336 h. A digest of the protocol:
as §4

Series [23] relates to Mus musculus. The experiment in a line: Hepatotoxicity in mouse assessed as liver necrosis at 30 mg/kg/day, po dosed for 2 weeks by Harris haematoxylin-eosin staining based […] microscopic analysis relative to control. It is filed as toxicity, organism-based. The arrangement: route oral. The conditions noted are these: in vivo, 336 h.
Series [24] relates to Mus musculus. Description: Hepatotoxicity in mouse assessed as hepatic inflammation at 30 mg/kg/day, po dosed for 2 weeks by Harris haematoxylin-eosin staining based […] microscopic analysis relative to control. Further details: route oral. The conditions noted are these: in vivo, 336 h. Format: toxicity, organism-based.

Active and inactive are the calls of the source. The rule behind the calls is not given here.

With `COc1ccc2nc(NC(=O)CCC(=O)c3ccccc3)sc2c1`, the Activity result in [1], in series [2], in series [6], in series [14], in [18] and in series [19] was “Non-toxic” in each case. For the same compound, the Activity result in [20], in series [21], in [22], in [23] and in series [24] was “Non-toxic” in each case. Further, in [3], the Time was determined as 135.6 s. Further, the “fold change (FC)” value in series [4] worked out at 1.8. The outcome in series [5] and in series [7] was Active. Also, the minimal effective dose in series [8] came out at 100 mg/kg; in series [9], 30 mg/kg; in [10] it was 30 mg/kg; in [12], 100 mg/kg. Also, the ED50 in series [11] is 41 mg/kg; in series [13] it was 85.2 mg/kg. In series [15], this compound gave a TD50 at 0.5 h of 348 mg/kg. Further, the figures for the “Ratio TD50/ED50” value in [16] and in series [17] were 8.4 and 4, respectively.
